ChEMBL document CHEMBL4834404, “Template-Hopping Approach Leads to Potent, Selective, and Highly Soluble Bromo and Extraterminal Domain (BET) Second Bromodomain (BD2) Inhibitors” (J Med Chem, 2021)
≈ marks a conversion by molar mass, not a printed value.

Legend:
[1] = target: Voltage-gated inwardly rectifying potassium channel KCNH2 (Homo sapiens, UniProt Q12809); assay: Inhibition of human ERG
[2] = Half life in Wistar Han rat at 1 mg/kg, iv measured upto 7 hrs by LC-MS/MS analysis; assay type: ADME, organism-based; settings: in vivo
Outline: (§1)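 Surgically cannulated male Wistar Han rats (femoral vein dosing, jugular vein sampling), given 1 h iv infusion at target 1 mg/kg, 0.2 mg/mL in DMSO/10% (w/v) Kleptose HPB in saline (2:98 v/v); n = 1. Serial 25 μL blood samples predose to 7 h; parent compound by LC-MS/MS (LLQ 1−2 ng/mL); non-compartmental analysis of blood concentration−time profiles.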

[3] = Oral bioavailability in Wistar Han rat at 3 mg/kg measured upto 24 hrs by LC-MS/MS analysis; assay type: ADME, organism-based; settings: in vivo
Outline: (§2)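 Three naive male Wistar Han rats dosed by oral gavage at target 3 mg/kg, suspended in 1% (w/v) methylcellulose aq at 0.6 mg/mL. Serial 25 μL blood samples via tail vein up to 24 h; parent compound by LC-MS/MS (LLQ 1 ng/mL) against standards in control blood; non-compartmental PK analysis.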

[4] = Fraction unbound in Wistar Han rat at 1 mg/kg, iv measured upto 4 hrs by LC-MS/MS analysis; assay type: ADME, organism-based
Outline: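 Control Wistar Han rat blood dialyzed against PBS by rapid equilibrium dialysis, 4 h at 37 °C, compound at 200 and 1000 ng/mL; matrix-matched aliquots analysed by LC-MS/MS; unbound fraction from buffer/blood peak area ratios, mean of the two concentrations.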

[5] = AUC in Wistar Han rat at 1 mg/kg, iv measured upto 7 hrs by LC-MS/MS analysis; assay type: ADME, organism-based; parameters: route intravenous, dose 1 mg/kg, time <=7; settings: in vivo; outline: as §1
[6] = target: T1, Bromodomain testis-specific protein (Homo sapiens, UniProt Q58F21); assay: Inhibition of 6His-FLAG-Tev-BRDT (1 to 397 residues) BD2 domain Y309A or Y66A mutant (unknown origin) incubated for 30 mins by TR-FRET assay
Homo sapiens = species: Homo sapiens; assay: Selectivity index, ratio of pIC50 of BRD4 BD1 (unknown origin) to pIC50 of BRD4 BD2 (unknown origin)
[7] = target: Bromodomain-containing protein 4 (Homo sapiens, UniProt O60885, Y390A); assay: Inhibition of 6His-Thr-BRD4 (1 to 477 residues) BD2 domain Y390A mutant (unknown origin) incubated for 30 mins by TR-FRET assay
[8] = target: T2, Bromodomain-containing protein 3 (Homo sapiens, UniProt Q15059); assay: Inhibition of 6His-Thr-BRD3 (1 to 435 residues) BD1 domain (unknown origin) incubated for 30 mins by TR-FRET assay
Target sequence in this assay (Q15059 whole entry, the tested form may be a part): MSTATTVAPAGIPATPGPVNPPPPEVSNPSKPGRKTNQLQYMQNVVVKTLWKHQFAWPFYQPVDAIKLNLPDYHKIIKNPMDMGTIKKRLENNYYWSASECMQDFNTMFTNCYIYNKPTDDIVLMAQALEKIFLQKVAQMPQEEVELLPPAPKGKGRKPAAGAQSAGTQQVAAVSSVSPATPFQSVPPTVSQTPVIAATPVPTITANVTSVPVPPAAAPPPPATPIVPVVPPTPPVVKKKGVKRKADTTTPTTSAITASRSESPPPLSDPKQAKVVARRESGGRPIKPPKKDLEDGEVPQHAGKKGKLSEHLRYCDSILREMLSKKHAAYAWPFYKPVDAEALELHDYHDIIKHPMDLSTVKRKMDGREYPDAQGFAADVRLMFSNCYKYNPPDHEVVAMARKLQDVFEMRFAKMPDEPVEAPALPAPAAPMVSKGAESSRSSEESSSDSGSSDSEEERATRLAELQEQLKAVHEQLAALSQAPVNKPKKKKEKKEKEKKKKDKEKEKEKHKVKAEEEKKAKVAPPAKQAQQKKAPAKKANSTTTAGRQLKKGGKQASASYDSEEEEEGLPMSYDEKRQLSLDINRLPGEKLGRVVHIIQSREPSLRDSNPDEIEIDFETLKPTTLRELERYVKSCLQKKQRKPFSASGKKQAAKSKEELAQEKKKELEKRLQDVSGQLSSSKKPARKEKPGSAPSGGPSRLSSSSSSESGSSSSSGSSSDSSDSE

[9] = Metabolic stability in human Hepatocyte assessed as intrinsic clearance at 0.5 uM incubated for 120 mins by LC-MS/MS analysis; assay type: ADME, tissue-based; settings: hepatocytes, 2 h
[10] = Unbound clearance in Wistar Han rat at 1 mg/kg, iv measured upto 7 hrs by LC-MS/MS analysis; assay type: ADME, organism-based; settings: in vivo
[11] = target: T3, Bromodomain-containing protein 2 (Homo sapiens, UniProt P25440); assay: Inhibition of 6His-Thr-BRD2 (1 to 473 residues) BD2 domain Y386A or Y113A mutant (unknown origin) incubated for 30 mins by TR-FRET assay
T3 sequence (P25440 whole entry, the tested form may be a part): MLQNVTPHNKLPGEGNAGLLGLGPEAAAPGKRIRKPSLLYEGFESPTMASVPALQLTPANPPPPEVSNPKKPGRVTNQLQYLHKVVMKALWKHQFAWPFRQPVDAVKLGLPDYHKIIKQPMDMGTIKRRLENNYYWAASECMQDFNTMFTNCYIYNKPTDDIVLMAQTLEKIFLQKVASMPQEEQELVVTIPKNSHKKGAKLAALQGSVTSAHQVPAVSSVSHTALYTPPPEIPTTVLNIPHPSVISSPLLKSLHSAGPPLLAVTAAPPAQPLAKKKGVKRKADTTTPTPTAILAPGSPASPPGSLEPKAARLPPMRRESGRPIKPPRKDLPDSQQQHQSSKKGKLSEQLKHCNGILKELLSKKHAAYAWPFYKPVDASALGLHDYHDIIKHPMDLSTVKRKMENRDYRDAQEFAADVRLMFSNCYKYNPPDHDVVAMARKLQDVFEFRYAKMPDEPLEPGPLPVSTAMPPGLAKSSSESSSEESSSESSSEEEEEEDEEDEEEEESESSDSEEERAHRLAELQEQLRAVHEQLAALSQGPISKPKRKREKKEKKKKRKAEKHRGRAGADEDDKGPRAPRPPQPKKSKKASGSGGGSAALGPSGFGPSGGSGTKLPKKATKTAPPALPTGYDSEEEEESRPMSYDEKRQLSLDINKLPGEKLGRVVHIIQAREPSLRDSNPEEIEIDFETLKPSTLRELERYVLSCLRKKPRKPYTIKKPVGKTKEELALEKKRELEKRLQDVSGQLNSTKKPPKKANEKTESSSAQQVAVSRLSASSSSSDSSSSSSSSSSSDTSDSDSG

[12] = target: T3, Bromodomain-containing protein 2; assay: Inhibition of 6His-Thr-BRD2 (1 to 473 residues) BD1 domain (unknown origin) incubated for 30 mins by TR-FRET assay
[13] = Metabolic stability in rat Hepatocyte assessed as intrinsic clearance at 0.5 uM incubated for 60 mins by LC-MS/MS analysis; assay type: ADME, tissue-based; settings: hepatocytes, 1 h
[14] = Dose normalized AUC in Wistar Han rat at 3 mg/kg, po measured upto 24 hrs by LC-MS/MS analysis; assay type: ADME, organism-based; settings: in vivo; outline: as §2
Blood = assay: Inhibition of LPS-stimulated MCP-1 production in human whole blood incubated for 24 hrs by mesoscale assay; assay type: functional, tissue-based
Outline: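 Sodium-heparinized human whole blood preincubated 30 min with compound (DMSO dilutions, 140× stocks) at 37 °C, 5% CO₂, then stimulated with Salmonella typhosa LPS (200 ng/mL final) for 24 h. PBS added, plates centrifuged, supernatant MCP-1 quantified by MesoScale Discovery immunoassay.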

[15] = Inhibition of LPS-induced MCP1 production in PBMC (unknown origin); assay type: functional, tissue-based
[16] = Permeability of compound; assay type: ADME; settings: not told; read-out: permeability
[17] = target: T1, Bromodomain testis-specific protein; assay: Inhibition of 6His-FLAG-Tev-BRDT (1 to 397 residues) BD1 domain (unknown origin) incubated for 30 mins by TR-FRET assay
[18] = Volume of distribution at steady state in Wistar Han rat at 1 mg/kg, iv measured upto 7 hrs by LC-MS/MS analysis; assay type: ADME, organism-based; settings: in vivo, read-out: Vdss; outline: as §1
[19] = Clearance in Wistar Han rat at 1 mg/kg, iv measured upto 7 hrs by LC-MS/MS analysis; assay type: ADME, organism-based; settings: in vivo; outline: as §1
[20] = target: Bromodomain-containing protein 4 (Homo sapiens, UniProt O60885, Y97A); assay: Inhibition of 6His-Thr-BRD4 (1 to 477 residues) BD1 Y97A mutant (unknown origin) incubated for 30 mins by TR-FRET assay
[21] = target: T2, Bromodomain-containing protein 3; assay: Inhibition of 6His-Thr-BRD3 (1 to 435 residues) BD2 domain Y348A or Y73A mutant (unknown origin) incubated for 30 mins by TR-FRET assay
Target sequence in this assay (Q15059 2-726 limits assumed): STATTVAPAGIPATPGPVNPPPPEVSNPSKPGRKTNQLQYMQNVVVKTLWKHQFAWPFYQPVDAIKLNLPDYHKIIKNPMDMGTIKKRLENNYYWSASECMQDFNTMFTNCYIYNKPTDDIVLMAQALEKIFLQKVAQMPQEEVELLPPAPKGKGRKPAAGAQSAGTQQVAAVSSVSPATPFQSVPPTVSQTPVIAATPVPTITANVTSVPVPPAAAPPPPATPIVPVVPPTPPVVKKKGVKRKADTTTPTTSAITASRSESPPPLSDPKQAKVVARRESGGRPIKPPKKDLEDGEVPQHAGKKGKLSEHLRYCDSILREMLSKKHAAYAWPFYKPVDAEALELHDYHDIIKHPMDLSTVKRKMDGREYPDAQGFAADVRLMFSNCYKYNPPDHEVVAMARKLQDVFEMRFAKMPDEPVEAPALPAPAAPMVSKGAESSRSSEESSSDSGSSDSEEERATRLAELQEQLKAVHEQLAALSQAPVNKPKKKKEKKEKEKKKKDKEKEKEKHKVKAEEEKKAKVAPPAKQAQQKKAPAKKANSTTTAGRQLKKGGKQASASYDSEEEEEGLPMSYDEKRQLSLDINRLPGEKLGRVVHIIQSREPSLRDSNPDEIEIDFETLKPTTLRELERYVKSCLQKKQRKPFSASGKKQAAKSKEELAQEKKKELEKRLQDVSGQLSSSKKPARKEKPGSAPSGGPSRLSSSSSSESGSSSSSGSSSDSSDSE

[22] = Solubility of compound by CLND assay; assay type: physicochemical
Albumin = Albumin (Homo sapiens, UniProt P02768); assay: Binding affinity to human serum albumin; assay type: ADME; settings: isolated protein
Sequence of Albumin (P02768 whole entry): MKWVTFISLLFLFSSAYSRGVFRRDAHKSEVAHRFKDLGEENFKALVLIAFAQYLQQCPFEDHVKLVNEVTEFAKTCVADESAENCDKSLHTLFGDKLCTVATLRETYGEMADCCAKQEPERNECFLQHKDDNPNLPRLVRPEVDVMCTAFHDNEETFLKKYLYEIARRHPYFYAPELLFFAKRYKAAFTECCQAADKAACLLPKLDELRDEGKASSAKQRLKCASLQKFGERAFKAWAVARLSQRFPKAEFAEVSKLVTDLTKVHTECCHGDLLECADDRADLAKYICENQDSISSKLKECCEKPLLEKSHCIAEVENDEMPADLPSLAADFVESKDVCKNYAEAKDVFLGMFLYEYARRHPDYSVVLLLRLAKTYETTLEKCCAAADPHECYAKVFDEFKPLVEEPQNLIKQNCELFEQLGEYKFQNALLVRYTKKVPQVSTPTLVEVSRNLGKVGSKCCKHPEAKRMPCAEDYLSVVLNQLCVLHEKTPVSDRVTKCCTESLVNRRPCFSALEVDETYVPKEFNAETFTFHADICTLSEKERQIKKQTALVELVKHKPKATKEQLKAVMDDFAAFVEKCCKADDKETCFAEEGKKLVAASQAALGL
Outline: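 Chromatographic binding on chemically bonded HSA column (50 × 3 mm), 1.8 mL/min; mobile phase 50 mM ammonium acetate pH 7.4 with 2-propanol gradient (0−30% over 3 min, hold to 6 min, back to 0%); gradient retention time recorded.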

Sequence of Voltage-gated inwardly rectifying potassium channel KCNH2 (Q12809 whole entry): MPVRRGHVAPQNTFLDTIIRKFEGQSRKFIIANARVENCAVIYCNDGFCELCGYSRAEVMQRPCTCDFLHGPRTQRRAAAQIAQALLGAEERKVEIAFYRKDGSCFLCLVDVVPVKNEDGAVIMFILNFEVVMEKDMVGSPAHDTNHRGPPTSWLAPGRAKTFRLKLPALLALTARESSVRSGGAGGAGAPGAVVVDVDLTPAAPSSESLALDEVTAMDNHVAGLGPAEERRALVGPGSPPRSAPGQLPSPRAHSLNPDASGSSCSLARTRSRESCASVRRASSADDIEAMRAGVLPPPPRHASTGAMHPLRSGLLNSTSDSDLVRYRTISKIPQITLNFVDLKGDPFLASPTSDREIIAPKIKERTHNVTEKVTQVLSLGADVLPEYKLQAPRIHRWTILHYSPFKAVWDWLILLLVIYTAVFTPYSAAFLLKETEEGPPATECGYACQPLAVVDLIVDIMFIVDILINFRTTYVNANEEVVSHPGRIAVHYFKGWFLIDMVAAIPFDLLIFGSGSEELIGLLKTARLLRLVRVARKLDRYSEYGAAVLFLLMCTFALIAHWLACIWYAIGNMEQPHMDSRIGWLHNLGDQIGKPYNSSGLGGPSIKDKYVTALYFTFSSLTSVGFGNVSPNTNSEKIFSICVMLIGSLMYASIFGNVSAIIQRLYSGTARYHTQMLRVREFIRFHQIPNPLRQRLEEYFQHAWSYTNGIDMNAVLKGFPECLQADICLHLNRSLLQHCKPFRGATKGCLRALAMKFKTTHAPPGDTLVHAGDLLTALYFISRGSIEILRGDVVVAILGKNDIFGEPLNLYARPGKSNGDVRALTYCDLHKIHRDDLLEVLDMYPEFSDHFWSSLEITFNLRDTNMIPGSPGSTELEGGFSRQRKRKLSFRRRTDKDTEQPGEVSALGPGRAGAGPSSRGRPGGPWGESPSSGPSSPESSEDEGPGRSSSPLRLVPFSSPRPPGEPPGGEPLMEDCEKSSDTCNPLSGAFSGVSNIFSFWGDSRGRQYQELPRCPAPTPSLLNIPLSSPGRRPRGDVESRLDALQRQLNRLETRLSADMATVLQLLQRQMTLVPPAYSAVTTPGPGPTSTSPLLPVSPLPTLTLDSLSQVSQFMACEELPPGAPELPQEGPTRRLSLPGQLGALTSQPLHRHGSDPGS

Row | half-life [2] | bioavailability [3] | AUC at 7 h [5] | Ratio pIC50 (Homo sapiens) | IC50 [7] | IC50 [8] | CLH [9] | CL free [10] | pIC50 [11] | IC50 [12] | CLH [13] | AUC/dose [14] | IC50 (Blood) | IC50 [15] | Papp [16] | Vd [18] | clearance [19] | IC50 [20] | pIC50 [21] | Structure (SMILES) | IC50 [1] | also measured
1 | 27 min | 59% | 873 ng·h/mL | 200 | 0.251 µM | > 50.1 µM | 1.18 mL/min/g | 102 mL/min/kg | 5.8 | > 50.1 µM | 1.09 mL/min/g | 30 kg·min/L | 2.51 µM | 0.251 µM | 47 ×10⁻⁶ cm/s | 0.7 L/kg | 19 mL/min/kg | 50.1 µM | 6.5 | CCNC(=O)c1ccc(OCc2cccc(C)n2)c(-c2cn(C)nn2)c1 | > 50.1 µM | fraction unbound at 4 h [4]: 0.19; pIC50 [6]: 6.4; IC50 [17]: > 50.1 µM; solubility kinetic [22]: ≥ 137 µg/mL; Activity (Albumin): 84%
2 | 99 min | 32% | 1180 ng·h/mL | 100 | 0.0501 µM | 12.6 µM | < 0.45 mL/min/g | 19 mL/min/kg | 6.6 | 39.8 µM | < 0.8 mL/min/g | 23 kg·min/L | 0.398 µM | 0.0158 µM | 15 ×10⁻⁶ cm/s | 1.8 L/kg | 14 mL/min/kg | 5.01 µM | 7.1 | C[C@H](Oc1ccc(C(=O)NC2CC2)cc1-c1cn(C)nn1)c1ccccn1 | 39.8 µM | fraction unbound at 4 h [4]: 0.76; solubility kinetic [22]: 145 µg/mL (≈ 399 µM); Activity (Albumin): 84%
3 | 52.2 min | 31% | 778 ng·h/mL | 315 | 0.0316 µM | 31.6 µM | < 0.45 mL/min/g | 205 mL/min/kg | 7.3 | 25.1 µM | 1.98 mL/min/g | 15 kg·min/L | 0.398 µM | 0.0251 µM | 30 ×10⁻⁶ cm/s | 1.1 L/kg | 21 mL/min/kg | 10 µM | 7.5 | CCNC(=O)c1cc(Cc2cccc3[nH]ccc23)nc(-c2cn(C)nn2)c1 | 31.6 µM | pIC50 [6]: 7.3; IC50 [17]: 25.1 µM; solubility kinetic [22]: ≥ 148 µg/mL; Activity (Albumin): 90%
